Reference: ChEMBL document CHEMBL3877293, “Synthesis and Antineoplastic Evaluation of Novel Unsymmetrical 1,3,4-Oxadiazoles” (J Med Chem, 2016)
Calls of active or inactive are those of the source. No cut-off for these calls is given here.

Assays:
[1] = Antiproliferative activity against human HeLa cells after 72 hrs by XTT assay; type: functional, cell-based
In short: (§1)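 Cells plated at 1500–2000 per well by doubling time, treated after 24 h with a concentration series in six triplicate wells, and incubated 72 h without a medium change. XTT reagent was then added for 4 h at 37 °C and absorbance read at 490 nm. IC50 is the concentration halving absorbance versus untreated cells. Experiments run in triplicate.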

MCF7 [2] = assay: Antiproliferative activity against human MCF7 cells at 2 uM after 72 hrs by XTT assay; type: functional, cell-based
[3] = Antiproliferative activity against human NCI-H1299 cells after 72 hrs by XTT assay; type: functional, cell-based; settings: NCI-H1299, 72 h; in short: as §1
MCF7 [4] = assay: Selectivity ratio of IC50 for human MCF7 cells to IC50 for human T98G cells; type: functional
In short: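 XTT viability: 1500–2000 cells/well plated by doubling time; compounds added after 24 h, then 72 h further culture without medium change. XTT reagent 4 h at 37 °C, absorbance read at 490 nm. IC50 is the concentration halving absorbance versus untreated cells; triplicate experiments. Ratio is MCF7 IC50 divided by IC50 in the named line.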

[5] = Cytotoxicity against human HeLa cells assessed as inhibition of colony formation at 0.03 uM after 2 weeks by crystal violet staining based assay relative to control; type: functional; settings: 336 h
In short: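 HeLa seeded at 100-200 cells/well in six-well plates and treated with 0.3 or 0.03 μM compound (DMSO control). Medium with compound changed every 3 days for about two weeks, until control colonies were visible. Colonies fixed and stained with 6.0% glutaraldehyde/0.5% crystal violet for 30 min, then counted against control. Done in triplicate.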

[6] = Cell cycle arrest in human HeLa cells assessed as G1 phase accumulation at 1 uM after 8 hrs by propidium iodide staining based flow cytometry (reference value: 62.7%); type: functional
[7] = Cell cycle arrest in human NCI-H1299 cells assessed as G1 phase accumulation at 1 uM after 48 hrs by propidium iodide staining based flow cytometry (reference value: 81%); type: functional
[8] = Cell cycle arrest in human NCI-H1299 cells assessed as S phase accumulation at 1 uM after 48 hrs by propidium iodide staining based flow cytometry (reference value: 7.2%); type: functional
[9] = Cell cycle arrest in human T98G cells assessed as G1 phase accumulation at 1 uM after 24 hrs by propidium iodide staining based flow cytometry (reference value: 86.1 +/- 1.29%); type: functional
[10] = Cell cycle arrest in human T98G cells assessed as S phase accumulation at 1 uM after 24 hrs by propidium iodide staining based flow cytometry (reference value: 5.1 +/- 0.82%); type: functional
[11] = Cell cycle arrest in human SK-N-AS cells assessed as subG1 phase accumulation at 1 uM after 24 hrs by propidium iodide staining based flow cytometry relative to DMSO control; type: functional
[12] = Cell cycle arrest in human SK-N-AS cells assessed as G2/M phase accumulation at 1 uM after 24 hrs by propidium iodide staining based flow cytometry (reference value: 25.2 +/- 1.32%); type: functional
[13] = Cell cycle arrest in human MCF7 cells assessed as G1 phase accumulation at 1 uM treated for 24 hrs followed by compound washout measured after 24 hrs by propidium iodide staining based flow cytometry (reference value: 61.4%); type: functional
[14] = Cell cycle arrest in human MCF7 cells assessed as S phase accumulation at 1 uM treated for 24 hrs followed by compound washout measured after 24 hrs by propidium iodide staining based flow cytometry (reference value: 12.2%); type: functional
[15] = Cell cycle arrest in human NB-1 cells assessed as G2/M phase accumulation at 1 uM after 48 hrs by propidium iodide staining based flow cytometry (reference value: 12.4%); settings: nb1, 48 h
[16] = Cell cycle arrest in human NB1 hTERT cells assessed as S phase accumulation at 1 uM after 24 hrs by propidium iodide staining based flow cytometry (reference value: 11.8%); type: functional
[17] = Disruption of beta-tubulin network in human MCF7 cells assessed as uneven distribution around nuclei at 1 uM after 24 hrs by DAPI staining based immunofluorescence microscopic analysis; type: cell-based
In short: (§2)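 Cells seeded on glass coverslips (1 x 10^5/well), treated 24 h, fixed in 4% paraformaldehyde 15 min, permeabilized with 0.5% Triton X-100, blocked in 5% BSA/PBS, stained overnight at 4 °C with anti-β-tubulin (1:200) then fluorescent secondary antibody; nuclei counterstained with DAPI; microtubule organization and nuclear morphology examined by fluorescence microscopy.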

SH-SY5Y = assay: Disruption of beta-tubulin network in human SH-SY5Y cells assessed as pyknotic nuclei at 1 uM after 24 hrs by DAPI staining based immunofluorescence microscopic analysis; type: cell-based; in short: as §2
MCF7 [18] = assay: Increase in p53 expression in human MCF7 cells at 1 uM after 24 hrs by immunoblot method relative to control; type: functional
In short: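 After 24 h treatment at 1 μM, cells lysed in Tris pH 8/NaCl/glycerol/NP-40/EDTA buffer with protease inhibitors. Equal lysate amounts run on 10% SDS gels, blotted to nitrocellulose, probed for p53 with GAPDH as loading control, detected by enhanced chemiluminescence. Bands quantified by densitometry against GAPDH and compared with untreated cells; three independent experiments.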

HeLa [19] = assay: Induction of apoptosis in human HeLa cells assessed as live cells at 5 uM after 48 hrs by Annexin-V FITC/propidium iodide staining based flow cytometry (reference value: 91.1%); type: functional
HeLa [20] = assay: Induction of apoptosis in human HeLa cells assessed as late apoptotic cells at 5 uM after 48 hrs by Annexin-V FITC/propidium iodide staining based flow cytometry (reference value: 4.9%); type: functional
[21] = Induction of apoptosis in human NB-1 cells assessed as late apoptotic cells at 5 uM after 72 hrs by Annexin-V FITC/propidium iodide staining based flow cytometry (reference value: 3.3%); type: cell-based; settings: nb1, 72 h
[22] = Induction of apoptosis in human NB1 hTERT cells assessed as late apoptotic cells at 5 uM after 72 hrs by Annexin-V FITC/propidium iodide staining based flow cytometry (reference value: 4.6%); type: functional

- Activity [15]: 15%
Compound: Cc1[nH]c2c(c1-c1nnc(-c3ccccc3)o1)Cc1ccccc1-2
- IC50 [1]: 50 nM
- Activity (MCF7 [2]): Active
- IC50 [3]: 120 nM
- Ratio IC50 (MCF7 [4]): 28 - 34
- inhibition at 0.03 µM [5]: ≤ 50%
- Activity [6]: 32.5%
- Activity [7]: 34.3%
- Activity [8]: 9.7%
- Activity [9]: 11.1%
- Activity [10]: 6.2%
- Activity [11]: 6.3%
- Activity [12]: 73%
- Activity [13]: 56.8%
- Activity [14]: 11.6%
- Activity [16]: 12.3%
- Activity [17]: Active
- Activity (SH-SY5Y): Active
- fold change (FC) (MCF7 [18]): 2 - 3
- Activity (HeLa [19]): 6%
- Activity (HeLa [20]): 85.1%
- Activity [21]: 8.3%
- Activity [22]: 13.2%
